Experimental data: ChEMBL document CHEMBL1153726, “Synthesis and anticancer activity of sclerophytin-inspired hydroisobenzofurans” (Bioorg Med Chem Lett, 2009)

How the values were obtained:
Format in all cases: functional
[1] = Growth inhibition of human Hs 578T cells at 1 nM after 96 hrs by MTT assay; parameters: scale not given: the % may be the effect or the level left
OVCAR-3 = assay: Growth inhibition of human OVCAR-3 cells at 1 nM after 96 hrs by MTT assay; parameters: scale not given: the % may be the effect or the level left
SNB-19 = assay: Growth inhibition of human SNB19 cells at 1 nM after 96 hrs by MTT assay; parameters: scale not given: the % may be the effect or the level left
SF-268 [2] = assay: Growth inhibition of human SF268 cells at 1 nM after 96 hrs by MTT assay; parameters: scale not given: the % may be the effect or the level left
KM12 [3] = assay: Growth inhibition of human KM12 cells at 1 nM after 96 hrs by MTT assay; parameters: scale not given: the % may be the effect or the level left
NCI-H460 = assay: Growth inhibition of human NCI-H460 cells at 1 nM after 96 hrs by MTT assay; parameters: scale not given: the % may be the effect or the level left
NCI-H322M [4] = assay: Growth inhibition of human NCI-H322M cells at 1 nM after 96 hrs by MTT assay; parameters: scale not given: the % may be the effect or the level left
SR = assay: Growth inhibition of human SR cells at 1 nM after 96 hrs by MTT assay; parameters: scale not given: the % may be the effect or the level left
OVCAR-4 [5] = assay: Growth inhibition of human OVCAR4 cells at 10 uM after 96 hrs by MTT assay; parameters: scale not given: the % may be the effect or the level left
UACC-62 [6] = assay: Growth inhibition of human UACC62 cells at 10 uM after 96 hrs by MTT assay; parameters: scale not given: the % may be the effect or the level left
U-251 [7] = assay: Growth inhibition of human U251 cells at 10 uM after 96 hrs by MTT assay; parameters: scale not given: the % may be the effect or the level left
SF-539 [8] = assay: Growth inhibition of human SF539 cells at 10 uM after 96 hrs by MTT assay; parameters: scale not given: the % may be the effect or the level left
SF-295 = assay: Growth inhibition of human SF295 cells at 10 uM after 96 hrs by MTT assay; parameters: scale not given: the % may be the effect or the level left
SF-268 [9] = assay: Growth inhibition of human SF268 cells at 10 uM after 96 hrs by MTT assay; parameters: scale not given: the % may be the effect or the level left
NCI-H522 [10] = assay: Growth inhibition of human NCI-H522 cells at 10 uM after 96 hrs by MTT assay; parameters: scale not given: the % may be the effect or the level left
SNB-75 = assay: Growth inhibition of human SNB75 cells at 10 nM after 96 hrs by MTT assay; parameters: scale not given: the % may be the effect or the level left
HT-29 = assay: Growth inhibition of human HT-29 cells at 10 nM after 96 hrs by MTT assay; parameters: scale not given: the % may be the effect or the level left
CAKI-1 [11] = assay: Growth inhibition of human Caki1 cells at 1 nM after 96 hrs by MTT assay; parameters: scale not given: the % may be the effect or the level left
UACC-62 [12] = assay: Growth inhibition of human UACC62 cells after 96 hrs by MTT assay; settings: UACC-62, 96 h
How it was run: (§1)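 Tested in the NCI 60-cell-line panel in five-dose format; GI50 and LC50 values reported for each cell line.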

OVCAR-4 [13] = assay: Growth inhibition of human OVCAR4 cells after 96 hrs by MTT assay; settings: OVCAR-4, 96 h; how it was run: as §1
NCI/ADR-RES = assay: Growth inhibition of human NCI/ADR-RES cells after 96 hrs by MTT assay
How it was run: (§2)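 Run in the NCI 60 human tumour cell line panel as a five-dose assay. GI50 and LC50 were reported for each cell line.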

MDA-MB-468 = assay: Growth inhibition of human MDA-MB-468 cells after 96 hrs by MTT assay; settings: MDA-MB-468, 96 h; how it was run: as §2
CAKI-1 [14] = assay: Growth inhibition of human Caki1 cells at 10 uM after 96 hrs by MTT assay; parameters: scale not given: the % may be the effect or the level left
NCI-H522 [15] = assay: Growth inhibition of human NCI-H522 cells after 96 hrs by MTT assay; settings: NCI-H522, 96 h; how it was run: as §2
[16] = Growth inhibition of human […] cells after 96 hrs by MTT assay; how it was run: as §1
T47D = assay: Growth inhibition of human T47D cells at 1 uM after 96 hrs by MTT assay; parameters: scale not given: the % may be the effect or the level left
PC-3 [17] = assay: Growth inhibition of human PC3 cells at 1 uM after 96 hrs by MTT assay; parameters: scale not given: the % may be the effect or the level left
ACHN = assay: Growth inhibition of human ACHN cells at 1 uM after 96 hrs by MTT assay; parameters: scale not given: the % may be the effect or the level left
OVCAR-8 = assay: Growth inhibition of human OVCAR8 cells at 1 uM after 96 hrs by MTT assay; parameters: scale not given: the % may be the effect or the level left
PC-3 [18] = assay: Growth inhibition of human PC3 cells at 100 nM after 96 hrs by MTT assay; parameters: scale not given: the % may be the effect or the level left
CAKI-1 [19] = assay: Growth inhibition of human Caki1 cells at 100 nM after 96 hrs by MTT assay; parameters: scale not given: the % may be the effect or the level left
786-0 = assay: Growth inhibition of human 786-0 cells at 100 nM after 96 hrs by MTT assay; parameters: scale not given: the % may be the effect or the level left
Malme-3M = assay: Growth inhibition of human MALME-3M cells at 100 nM after 96 hrs by MTT assay; parameters: scale not given: the % may be the effect or the level left
U-251 [20] = assay: Growth inhibition of human U251 cells at 100 nM after 96 hrs by MTT assay; parameters: scale not given: the % may be the effect or the level left
SF-539 [21] = assay: Growth inhibition of human SF539 cells at 100 nM after 96 hrs by MTT assay; parameters: scale not given: the % may be the effect or the level left
HCC 2998 [22] = assay: Growth inhibition of human HCC2998 cells at 100 nM after 96 hrs by MTT assay; parameters: scale not given: the % may be the effect or the level left
NCI-H522 [23] = assay: Growth inhibition of human NCI-H522 cells at 100 nM after 96 hrs by MTT assay; parameters: scale not given: the % may be the effect or the level left
DU-145 = assay: Growth inhibition of human DU145 cells at 10 nM after 96 hrs by MTT assay; parameters: scale not given: the % may be the effect or the level left
HCC 2998 [24] = assay: Growth inhibition of human HCC2998 cells at 10 nM after 96 hrs by MTT assay; parameters: scale not given: the % may be the effect or the level left
NCI-H322M [25] = assay: Growth inhibition of human NCI-H322M cells at 10 nM after 96 hrs by MTT assay; parameters: scale not given: the % may be the effect or the level left
KM12 [26] = assay: Growth inhibition of human KM12 cells at 1 uM after 96 hrs by MTT assay; parameters: scale not given: the % may be the effect or the level left
HCT-15 = assay: Growth inhibition of human HCT15 cells at 1 uM after 96 hrs by MTT assay; parameters: scale not given: the % may be the effect or the level left
NCI-H322M [27] = assay: Growth inhibition of human NCI-H322M cells at 1 uM after 96 hrs by MTT assay; parameters: scale not given: the % may be the effect or the level left
[28] = read-out: LC50 (the source's name)
[29] = read-out: Log10GI50 (converted)
[30] = read-out: Log10LC50 (converted)

`C=C(C)[C@H]1CC=C(C)C2=CO[C@@H](c3ccccc3F)[C@@H]21` gave an Activity [1] of 83%, an Activity (OVCAR-3) of 88% and an Activity (SNB-19) of 94%. The Activity (SF-268 [2]) was 91%, the Activity (KM12 [3]) was 95% and the Activity (NCI-H460) was 97%. For the same molecule, the Activity (NCI-H322M [4]) was 95%, the Activity (SR) was 83% and the Activity (OVCAR-4 [5]) was 88.01%. It also gave an Activity (UACC-62 [6]) of 54.63%, an Activity (U-251 [7]) of 97.35% and an Activity (SF-539 [8]) of 92.75%. For the same molecule, the Activity (SF-295) was 85.19%, the Activity (SF-268 [9]) was 105.37% and the Activity (NCI-H522 [10]) was 58.36%. It also gave an Activity (SNB-75) of 81%, an Activity (HT-29) of 92% and an Activity (CAKI-1 [11]) of 96%. It also gave a GI50 (UACC-62 [12]; read-out: GI50) of 3.31 µM, a CC50 (UACC-62 [12]; [28]) of 51.5 µM and a GI50 (UACC-62 [12]; [29]) of 3.31 µM. It also gave a CC50 (UACC-62 [12]; [30]) of 51.3 µM, a TGI (UACC-62 [12]; read-out: Log10TGI (converted)) of 18.2 µM and a TGI (UACC-62 [12]; read-out: TGI) of 18.3 µM. The GI50 (OVCAR-4 [13]; read-out: GI50) was 4.1 µM, the CC50 (OVCAR-4 [13]; [28]) was 86.6 µM and the GI50 (OVCAR-4 [13]; [29]) was 4.07 µM. For the same molecule, the CC50 (OVCAR-4 [13]; [30]) was 87.1 µM, the TGI (OVCAR-4 [13]; read-out: Log10TGI (converted)) was 24 µM and the TGI (OVCAR-4 [13]; read-out: TGI) was 23.7 µM. The GI50 (NCI/ADR-RES; read-out: GI50) was 3.67 µM, the CC50 (NCI/ADR-RES; [28]) was 56.1 µM and the GI50 (NCI/ADR-RES; [29]) was 3.63 µM. For the same molecule, the CC50 (NCI/ADR-RES; [30]) was 56.2 µM, the TGI (NCI/ADR-RES; read-out: Log10TGI (converted)) was 17.8 µM and the TGI (NCI/ADR-RES; read-out: TGI) was 17.9 µM. It also gave a GI50 (MDA-MB-468; read-out: GI50) of 1.43 µM, a CC50 (MDA-MB-468; [28]) of 66.1 µM and a GI50 (MDA-MB-468; [29]) of 1.45 µM. It also gave a CC50 (MDA-MB-468; [30]) of 66.1 µM, a TGI (MDA-MB-468; read-out: Log10TGI (converted)) of 14.1 µM and a TGI (MDA-MB-468; read-out: TGI) of 14.1 µM. It also gave an Activity (CAKI-1 [14]) of -25%, a GI50 (NCI-H522 [15]; read-out: GI50) of 3.13 µM and a CC50 (NCI-H522 [15]; [28]) of 45.5 µM. For the same molecule, the GI50 (NCI-H522 [15]; [29]) was 3.16 µM, the CC50 (NCI-H522 [15]; [30]) was 45.7 µM and the TGI (NCI-H522 [15]; read-out: Log10TGI (converted)) was 17.4 µM. For the same molecule, the TGI (NCI-H522 [15]; read-out: TGI) was 17.4 µM, the GI50 ([16]; read-out: GI50) was 0.148 µM and the CC50 [16, 28] was 9.36 µM. For the same molecule, the GI50 [16, 29] was 0.148 µM, the CC50 [16, 30] was 9.33 µM and the TGI ([16]; read-out: Log10TGI (converted)) was 2 µM. The TGI ([16]; read-out: TGI) was 2.01 µM, the Activity (T47D) was 2% and the Activity (PC-3 [17]) was 20%. For the same molecule, the Activity (ACHN) was 39%, the Activity (OVCAR-8) was 59% and the Activity (PC-3 [18]) was 70%. It also gave an Activity (CAKI-1 [19]) of 87%, an Activity (786-0) of 89% and an Activity (Malme-3M) of 74%. For the same molecule, the Activity (U-251 [20]) was 80%, the Activity (SF-539 [21]) was 84% and the Activity (HCC 2998 [22]) was 97%. The Activity (NCI-H522 [23]) was 71%, the Activity (DU-145) was 84% and the Activity (HCC 2998 [24]) was 89%. For the same molecule, the Activity (NCI-H322M [25]) was 84%, the Activity (KM12 [26]) was 24% and the Activity (HCT-15) was 31%. The Activity (NCI-H322M [27]) was 49%.
